Results reported in ChEMBL document CHEMBL1156731, “Antifungal activity of synthetic di(hetero)arylamines based on the benzo[b]thiophene moiety” (2008).
In brackets after ≈: the same amount, converted by molar mass. Activity calls are given as the source filed them. No cut-off for these calls is given here.

Legend:
Pichia kudriavzevii = experiment: Antifungal activity against Candida krusei ATCC 6258 after 48 hrs by broth macrodilution method; type: functional; conditions: ATCC 6258, 48 h
Method in brief: (§1)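 Yeasts grown 1 day on SDA at 37 °C, subcultured, suspended in saline and diluted in MOPS-buffered RPMI 1640 (pH 7.0) to 1-2 × 10^3 CFU/mL. Broth macrodilution per CLSI M27-A2, twofold dilutions 200-0.8 µg/mL (DMSO ≤2% final), aerobic, 37 °C, 48 h. MIC = 80% turbidity reduction vs drug-free control; MFC from SDA subculture at 37 °C. Three independent experiments in duplicate.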

Epidermophyton floccosum = experiment: Antifungal activity against Epidermophyton floccosum FF9 after 5 days by broth macrodilution method; type: functional; conditions: 120 h
Method in brief: (§2)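 Dermatophytes grown 5 days on SDA at 30 °C, subcultured. Conidial suspensions in saline were adjusted in MOPS-buffered RPMI 1640 (pH 7.0) to 1-2 × 10^4 CFU/mL. Macrodilution adapted from CLSI M38-A with 200-0.8 µg/mL twofold dilutions (DMSO ≤2%), incubated at 30 °C for 5 days. MIC at 80% turbidity reduction vs control; MFC by SDA subculture at 30 °C. Triplicate experiments in duplicate.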

Candida albicans [1] = experiment: Antifungal activity against Candida albicans D5 after 48 hrs by broth macrodilution method; type: functional; method in brief: as §1
Nannizzia gypsea = experiment: Antifungal activity against Microsporum gypseum FF3 after 5 days by broth macrodilution method; type: functional; conditions: 120 h; method in brief: as §2
[2] = test system: Trichophyton mentagrophytes; experiment: Antifungal activity against Trichophyton mentagrophytes FF7 after 5 days by broth macrodilution method; type: functional; conditions: 120 h; method in brief: as §2
Trichophyton rubrum = experiment: Antifungal activity against Trichophyton rubrum FF5 after 5 days by broth macrodilution method; type: functional; conditions: 120 h; method in brief: as §2
Candida albicans [3] = experiment: Antifungal activity against Candida albicans ATCC 10231 after 48 hrs by broth macrodilution method; type: functional; conditions: ATCC 10231, 48 h; method in brief: as §1
Nakaseomyces glabratus = experiment: Antifungal activity against Candida glabrata D10R after 48 hrs by broth macrodilution method; type: functional
Method in brief: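 Broth macrodilution per CLSI M27-A2 (minor modifications). Inoculum 1-2 × 10^3 CFU/mL in RPMI 1640 with L-glutamine, MOPS-buffered 0.165 M, pH 7.0. Twofold dilutions 200-0.8 µg/mL from DMSO stock (final DMSO ≤2%). Aerobic, 37 °C, 48 h. MIC = lowest concentration giving 80% turbidity reduction versus drug-free control. Three independent experiments in duplicate.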

Microsporum canis = experiment: Antifungal activity against Microsporum canis FF1 after 5 days by broth macrodilution method; type: functional; conditions: 120 h; method in brief: as §2
Candida tropicalis = experiment: Antifungal activity against Candida tropicalis ATCC 13803 after 48 hrs by broth macrodilution method; type: functional; conditions: ATCC 13803, 48 h; method in brief: as §1
Candida albicans [4] = experiment: Inhibition of germ tube formation in Candida albicans ATCC 10231 after 3 hrs by hemocytometer; type: functional, organism-based
Method in brief: (§3)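 Overnight SDA cultures (37 °C) were suspended in NYP medium (N-acetylglucosamine 10^-3 mol/L, YNB 3.35 g/L, proline 10^-3 mol/L, NaCl 4.5 g/L, pH 6.7) at (1.0 ± 0.2) × 10^6 CFU/mL. Compound added at 1/2, 1/4 and 1/8 MIC (1% DMSO final), 3 h at 37 °C. 100 cells counted by hemocytometer; germ tube at least blastospore diameter, pseudohyphae excluded. Mean ± SD, three experiments.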

Aspergillus flavus = experiment: Antifungal activity against Aspergillus flavus F44 after 3 days by broth macrodilution method; type: functional; conditions: 72 h
Method in brief: (§4)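 Aspergillus inoculum from 3-day SDA subcultures at 30 °C; conidial suspension in 0.85% saline, diluted in RPMI 1640 (L-glutamine, no bicarbonate, 0.165 M MOPS, pH 7.0) to 1-2 × 10^4 CFU/mL. Twofold dilutions 200-0.8 µg/mL from DMSO stock (final DMSO ≤2%); macrodilution per CLSI M38-A, 30 °C, 3 days. MIC = lowest concentration giving 80% turbidity reduction vs drug-free control; MFC by subculture on SDA. Three independent experiments in duplicate.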

Candida albicans [5] = experiment: Inhibition of germ tube formation in Candida albicans M1 after 3 hrs by hemocytometer; type: functional, organism-based; method in brief: as §3
Candida albicans [6] = experiment: Inhibition of germ tube formation in Candida albicans D5 after 3 hrs by hemocytometer; type: functional, organism-based; method in brief: as §3
Aspergillus fumigatus [7] = experiment: Antifungal activity against Aspergillus fumigatus ATCC 46645 after 3 days by broth macrodilution method; type: functional; conditions: ATCC 46645, 72 h; method in brief: as §4
Aspergillus niger = experiment: Antifungal activity against Aspergillus niger ATCC 16404 after 3 days by broth macrodilution method; type: functional; conditions: ATCC 16404, 72 h; method in brief: as §4
Aspergillus fumigatus [8] = experiment: Antifungal activity against Aspergillus fumigatus ATCC 46645 assessed as red fluorescence stained with FUN1 by flow cytometry; type: functional, organism-based
Method in brief: (§5)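 Conidia from 4–7-day SDA cultures suspended in water with 0.01% Tween 80 at (2.0 ± 0.2) × 10^6 CFU/mL. Exposed to twofold dilutions 256 to one µg/mL at 35 °C, water bath with agitation, 3, 4 and 24 h. FUN-1 0.5 µM (20 min, 35 °C, FL2) or PI 1 µg/mL (1 h, 35 °C, FL3); ≥7500 events; positive-cell marker set at ≤5% of drug-free controls.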

Candida albicans [9] = experiment: Antifungal activity against Candida albicans ATCC 10231 assessed as red fluorescence stained with FUN1 by flow cytometry; type: functional
Method in brief: (§6)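 Overnight SDA cells suspended in RPMI 1640 at (2.0 ± 0.2) × 10^6 CFU/mL. Twofold dilutions 256 to one µg/mL applied at 35 °C, humid, no agitation, 2, 4 and 24 h. Washed; FUN-1 0.5 µM in PBS/2% glucose (20 min, 35 °C, FL2) or PI 1 µg/mL with 0.125% deoxycholate (~10 min, room temperature, FL3). ≥7500 events; marker included ≤5% of drug-free control cells.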

Aspergillus fumigatus [10] = experiment: Antifungal activity against Aspergillus fumigatus ATCC 46645 assessed as red fluorescence stained with PI by flow cytometry; type: functional; method in brief: as §5
Candida albicans [11] = experiment: Antifungal activity against Candida albicans ATCC 10231 assessed as red fluorescence stained with PI by flow cytometry; type: functional; method in brief: as §6

| Compound | MFC (Pichia kudriavzevii) [mg/L] | MIC (Pichia kudriavzevii) [mg/L] | MFC (Epidermophyton floccosum) [mg/L] | MIC (Epidermophyton floccosum) [mg/L] | MFC (Candida albicans [1]) [mg/L] | MIC (Candida albicans [1]) [mg/L] | MFC (Nannizzia gypsea) [mg/L] | MIC (Nannizzia gypsea) [mg/L] | MFC [2] [mg/L] | MIC [2] [mg/L] | MFC (Trichophyton rubrum) [mg/L] | MIC (Trichophyton rubrum) [mg/L] | MFC (Candida albicans [3]) [mg/L] | MIC (Candida albicans [3]) [mg/L] | MFC (Nakaseomyces glabratus) [mg/L] | MIC (Nakaseomyces glabratus) [mg/L] | MFC (Microsporum canis) [mg/L] | MIC (Microsporum canis) [mg/L] | MFC (Candida tropicalis) [mg/L] | MIC (Candida tropicalis) [mg/L] | other results |
| --- | --- | --- | --- | --- | --- | --- | --- | --- | --- | --- | --- | --- | --- | --- | --- | --- | --- | --- | --- | --- | --- |
| OC(Cn1cncn1)(Cn1cncn1)c1ccc(F)cc1F [FLUCONAZOLE] | 64 (≈ 209 µM) | 64 (≈ 209 µM) | 16 (≈ 52.2 µM) | 16 (≈ 52.2 µM) | > 128 | > 128 | > 128 | > 128 | 32 (≈ 104 µM) | 16 (≈ 52.2 µM) | 32 (≈ 104 µM) | 16 (≈ 52.2 µM) | > 128 | 1 (≈ 3.27 µM) | 32 (≈ 104 µM) | 32 (≈ 104 µM) | 128 (≈ 418 µM) | 128 (≈ 418 µM) | > 128 | 4 (≈ 13.1 µM) |  |
| CCOC(=O)c1sc2ccccc2c1Nc1ccc(O)cc1O | > 50 | 25 (≈ 75.9 µM) | 12.5 (≈ 38 µM) | 6.25 (≈ 19 µM) | > 50 | 25 (≈ 75.9 µM) | 25 (≈ 75.9 µM) | 12.5 (≈ 38 µM) | 25 (≈ 75.9 µM) | 12.5 (≈ 38 µM) | 25 (≈ 75.9 µM) | 12.5 (≈ 38 µM) | > 200 | 25 (≈ 75.9 µM) | > 50 | 25 (≈ 75.9 µM) | 12.5 (≈ 38 µM) | 12.5 (≈ 38 µM) | > 50 | 50 (≈ 152 µM) | Activity (Candida albicans [4]): Active; MFC (Aspergillus flavus): > 100 mg/L; MIC (Aspergillus flavus): > 100 mg/L; Activity (Candida albicans [5]): Active; Activity (Candida albicans [6]): Active; MFC (Aspergillus fumigatus [7]): > 100 mg/L; MIC (Aspergillus fumigatus [7]): > 100 mg/L; MFC (Aspergillus niger): > 100 mg/L; MIC (Aspergillus niger): > 100 mg/L |
| CCOC(=O)c1sc2ccccc2c1Nc1ccc(F)cc1 | > 200 | > 200 | > 200 | > 200 | > 200 | > 200 | > 200 | > 200 | > 200 | > 200 | > 200 | > 200 | > 200 | > 200 | > 200 | > 200 | > 200 | > 200 | > 200 | > 200 | MFC (Aspergillus flavus): > 200 mg/L; MIC (Aspergillus flavus): > 200 mg/L; MFC (Aspergillus fumigatus [7]): > 200 mg/L; MIC (Aspergillus fumigatus [7]): > 200 mg/L; MFC (Aspergillus niger): > 200 mg/L; MIC (Aspergillus niger): > 200 mg/L |
| C[C@@H]1[C@H](O)[C@@H](C)/C=C/C=C/C=C/C=C/C=C/C=C/C=C/[C@H](O[C@@H]2O[C@H](C)[C@@H](O)[C@H](N)[C@@H]2O)C[C@@H]2O[C@](O)(C[C@@H](O)C[C@@H](O)[C@H](O)CC[C@@H](O)C[C@@H](O)CC(=O)O[C@H]1C)C[C@H](O)[C@H]2C(=O)O [AMPHOTERICIN B] |  |  |  |  |  |  |  |  |  |  |  |  |  |  |  |  |  |  |  |  | MFC (Aspergillus flavus): 8 mg/L (≈ 8.66 µM); MIC (Aspergillus flavus): 2 mg/L (≈ 2.16 µM); Activity (Aspergillus fumigatus [8]): Active; Activity (Candida albicans [9]): 60%; MFC (Aspergillus fumigatus [7]): 4 mg/L (≈ 4.33 µM); MIC (Aspergillus fumigatus [7]): 2 mg/L (≈ 2.16 µM); Activity (Aspergillus fumigatus [10]): 40%; Activity (Candida albicans [11]): 40%; MFC (Aspergillus niger): 4 mg/L (≈ 4.33 µM); MIC (Aspergillus niger): 1 mg/L (≈ 1.08 µM) |
